Source: paper PMC3288198 (ACS Chemical Biology, 2011)
“Also recorded” adds a separate entry of the source. Like-named read-outs stand apart in the source and are kept apart here. Where a SMILES comes first, the peptide text is derived from it. The star is where a group is joined. Cbz = O=C(OCc1ccccc1)*

Experiments:
FLT-3 and STAT5 = experiment: Western blot of FLT-3 and STAT5 levels in MV4-11 cells; format: cell-based, human; details: for effect on FLT-3 and STAT5 protein levels: 3 hr post-treatment
Summary of the method: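 MV4-11 cells cultured with 10% heat-inactivated FBS at 37°C, 5% CO2. Exposed to a concentration series of test compound, harvested 3 hr post-treatment. Lysed in low-salt Tris pH 7.4 buffer containing 1 μM TSA and sonicated. Lysates denatured in LDS and run on 4–12% gradient gels. Blots probed for FLT-3, STAT5, Erk and phospho-Erk; HRP secondary with ECL detection.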

[1] = tested on: acetylated histone H3 and H4; experiment: Western blot of acetylated histone H3/H4 in MV4-11 cells; format: cell-based, human
Summary of the method: (§1)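 MV4-11 cells (10% heat-inactivated FBS, 37°C, 5% CO2) treated with test compound at a range of concentrations. Washed in cold HBSS and lysed 30 min in low-salt Tris pH 7.4 buffer with protease/phosphatase inhibitors and 1 μM TSA, then sonicated. LDS-denatured lysates run on 4–12% gradient gels. Probes: acetyl-H3, acetyl-H4, total H3, acetyl-α-tubulin, tubulin. HRP secondary, ECL read-out.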

HDAC6 [2] = target: T1, HDAC6 (Homo sapiens, UniProt Q9UBN7); experiment: HDAC deacetylase homogenous fluorescence assay, HDAC6; format: biochemical; details: for concentration above which HDAC6 was inhibited: data not shown
T1 sequence (Q9UBN7 1-1215): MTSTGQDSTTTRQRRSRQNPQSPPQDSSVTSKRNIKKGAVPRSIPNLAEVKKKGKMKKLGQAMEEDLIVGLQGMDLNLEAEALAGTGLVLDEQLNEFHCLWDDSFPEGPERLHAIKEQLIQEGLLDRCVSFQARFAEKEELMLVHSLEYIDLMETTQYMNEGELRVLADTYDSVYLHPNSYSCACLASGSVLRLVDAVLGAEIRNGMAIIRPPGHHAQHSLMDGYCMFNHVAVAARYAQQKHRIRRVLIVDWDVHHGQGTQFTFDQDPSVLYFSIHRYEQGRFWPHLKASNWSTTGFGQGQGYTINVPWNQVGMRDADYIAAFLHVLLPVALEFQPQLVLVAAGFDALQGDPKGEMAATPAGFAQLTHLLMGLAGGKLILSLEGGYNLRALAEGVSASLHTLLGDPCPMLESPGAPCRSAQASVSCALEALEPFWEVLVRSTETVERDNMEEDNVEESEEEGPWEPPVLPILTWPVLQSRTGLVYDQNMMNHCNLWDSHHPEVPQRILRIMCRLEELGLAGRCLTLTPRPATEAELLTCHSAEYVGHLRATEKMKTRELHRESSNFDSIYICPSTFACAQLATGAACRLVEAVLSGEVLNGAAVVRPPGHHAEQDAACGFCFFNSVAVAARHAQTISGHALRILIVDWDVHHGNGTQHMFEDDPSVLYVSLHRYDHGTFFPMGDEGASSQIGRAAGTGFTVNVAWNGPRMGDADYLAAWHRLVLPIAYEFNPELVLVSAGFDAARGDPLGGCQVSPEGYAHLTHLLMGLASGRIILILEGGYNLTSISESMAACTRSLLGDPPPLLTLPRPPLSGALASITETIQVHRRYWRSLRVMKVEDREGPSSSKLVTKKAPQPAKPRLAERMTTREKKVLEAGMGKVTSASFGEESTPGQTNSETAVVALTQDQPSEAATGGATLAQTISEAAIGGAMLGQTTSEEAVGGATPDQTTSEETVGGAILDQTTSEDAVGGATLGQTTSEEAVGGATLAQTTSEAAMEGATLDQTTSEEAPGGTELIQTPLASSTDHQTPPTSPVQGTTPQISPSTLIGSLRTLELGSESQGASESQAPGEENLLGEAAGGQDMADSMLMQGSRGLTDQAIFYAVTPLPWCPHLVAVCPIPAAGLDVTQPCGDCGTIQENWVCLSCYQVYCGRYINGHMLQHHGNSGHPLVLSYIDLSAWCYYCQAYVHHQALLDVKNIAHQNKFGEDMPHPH
Summary of the method: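 Baculovirus-expressed recombinant human enzyme (HDAC3 as HDAC3/N-CoR2 complex) incubated with serially diluted test compound over a 12-point titration. Substrate: acetylated AMC-K(Ac)GL. Deacetylated product cleaved by lysine peptidase to free MCA, read at ex 355/em 460 nm. Data normalised to control plate by plate. IC50 and SD from non-linear regression; Ki via Cheng-Prusoff, Ki = IC50/(1+[S]/Km).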

ubiquitinated protein = experiment: Western blot of total ubiquitinated protein in MV4-11 cells; format: cell-based, human; details: within 3 hr
Hsp90 acetylation [3] = experiment: Immunoprecipitation/immunoblot of Hsp90 acetylation in MV4-11 cells; format: cell-based, human; details: 3 hr post-treatment
Summary of the method: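 MV4-11 AML cells (10% heat-inactivated FBS, 37°C, 5% CO2) treated with test compound, harvested 3 hr post-treatment. Cells washed in cold HBSS, lysed 30 min in low-salt buffer (50 mM Tris-HCl pH 7.4, 150 mM NaCl, 10% glycerol, Triton X-100, protease/phosphatase inhibitors, 1 μM TSA), then sonicated. Hsp90 pulled down on Hsp90-conjugated beads for 1 hr. Blots probed for Hsp90, acetyl-lysine and acetyl-Hsp90 K69.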

[4] = tested on: full panel of human recombinant HDAC enzymes; experiment: Inhibition profile over full panel of HDACs; format: biochemical
Summary of the method: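 Panel of recombinant human HDAC1–11, 12-point titration of test compound per isozyme. Substrates: AMC-K(Ac)GL for HDAC1, 2, 3/N-CoR2, 6 and 10; AMC-K(TFA)GL for HDAC4, 5, 7, 8, 9 and 11. Peptidase-released MCA fluorescence at ex 355/em 460 nm, normalised to controls. IC50 by non-linear regression.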

acetylated tubulin [5] = experiment: Western blot of acetylated tubulin in MV4-11 cells; format: cell-based, human
Summary of the method: as §1

[6] = tested on: mitogen stimulated proliferating PBMC; experiment: MTS cell proliferation assay, proliferating PBMC; format: cell-based, human; details: proliferating PBMC vs AML cells ex vivo
acetylated tubulin [7] = experiment: Western blot of acetylated tubulin in PBMC; format: cell-based, human; details: PBMC from normal donors, 3 hr post-treatment
Hsp90 acetylation [8] = details: 16 hrs post inhibitor treatment; cited from earlier work
HDAC6 [9] = details: cited from earlier work

Row | Compound | effect on acetylated histone H3/H4 levels [1] | induction of Hsp90 acetylation (Hsp90 acetylation [3]) | induction of acetylated tubulin (acetylated tubulin [5]) | effect on FLT-3 and STAT5 protein levels (FLT-3 and STAT5) | further results
1 | CC(C)C[C@@H](C=O)NC(=O)[C@H](CC(C)C)NC(=O)[C@H](CC(C)C)NC(=O)OCc1ccccc1 [MG132] (Cbz-Leu-Leu-Leu-aldehyde) | – | – | – | – | prevention of STAT5 degradation caused by HDAC6 inhibition (FLT-3 and STAT5; 10 μM MG132 co-treatment): did not prevent STAT5 degradation; rescue of FLT-3 degradation caused by HDAC6 inhibition (FLT-3 and STAT5; 10 μM MG132 co-treatment): rescued
2 | O=C1C=C(NCc2ccccc2)C(=O)c2ccccc21 [NQN-1, 2-benzyl-amino-naphthoquinone] | without an increase in histone H3 and H4 acetylation; also recorded: unexpectedly caused a decrease in acetylated histone H4 | induces Hsp90 acetylation | selectively induced hyperacetylated tubulin | decrease within 3 hr | IC50 (HDAC6 [2]; read-out: HDAC6 IC50, 12 point titration, acetylated substrate): 5.54 ± 0.9 µM; Ki (HDAC6 [2]; read-out: HDAC6 Ki, converted from IC50 using Cheng-Prusoff equation): 1.3 ± 0.22 µM; total ubiquitinated protein level (ubiquitinated protein): increase in total ubiquitinated protein level; HDAC inhibition profile / selectivity over the panel [4]: did not inhibit other HDACs in our panel; selectivity, proliferating PBMC over AML (MV4-11) cell toxicity [6]: 4 fold; tubulin acetylation level in PBMC (acetylated tubulin [7]): did not increase
3 | O=C(CCCCCCC(=O)Nc1ccccc1)NO [SAHA, Suberoylanilide hydroxamic acid] | induces both acetylated tubulin and histone | did not induce Hsp90 acetylation | induces both acetylated tubulin and histone | did not induce Hsp90 acetylation or reduce FLT-3 and STAT5 levels | –
4 | CC(/C=C/C(=O)NO)=C\[C@@H](C)C(=O)c1ccc(N(C)C)cc1 [TSA] | – | did not induce Hsp90 acetylation | – | did not induce Hsp90 acetylation or reduce FLT-3 and STAT5 levels | –
5 | CC1=C(C/C=C(\C)CCC[C@H](C)CCC[C@H](C)CCCC(C)C)C(=O)c2ccccc2C1=O [Vitamin K1] | – | – | – | – | concentration above which HDAC6 was inhibited (HDAC6 [2]): above 200 μM
6 | Cc1ccc(NC(=O)CCCCCC(=O)Nc2ccccc2N)cc1 [inhibitor 106] | only induces hyperacetylated histone H3/H4 | did not induce Hsp90 acetylation | – | did not induce Hsp90 acetylation or reduce FLT-3 and STAT5 levels | –
7 | O=C(CCCCCCC(=O)Nc1ccc([C@H]2O[C@@H](CSc3nc(-c4ccccc4)c(-c4ccccc4)o3)C[C@@H](c3ccc(CO)cc3)O2)cc1)NO [tubacin] | decreases in acetylated histones | – | – | – | induction of Hsp90 acetylation (Hsp90 acetylation [8]): does not significantly increase Hsp90 acetylation
8 | CN1CCc2c(c3ccccc3n2Cc2ccc(C(=O)NO)cc2)C1 [tubastatin A] | decreases in acetylated histones | No induction of Hsp90 acetylation | higher induction of tubulin acetylation | – | selectivity for HDAC6 over HDAC1 (HDAC6 [9]): > 1000
9 | CC1=CC(=O)c2ccccc2C1=O [vitamin K3, 2-methyl-naphthoquinone] | – | – | – | – | IC50 (HDAC6 [2]): 25 µM; HDAC inhibition profile / selectivity over the panel [4]: selectively inhibited HDAC6 and HDAC8 at low μM
10 | Vitamin K2 | – | – | – | – | concentration above which HDAC6 was inhibited (HDAC6 [2]): above 200 μM
